Screening results as filed in PubChem.
APJ agonist – APJ receptor agonism. activation, % at 20 µM. 0.11% of 330,000 active. CHO-K1 APJ PathHunter beta-arrestin, luminescence; 0% DMSO wells, 100% apelin. AID 2520. P35414;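 active means activation more than six SD over the plate average, tested at 20 µM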;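 further: 0% = DMSO alone and 100% = apelin-13 at 10 nM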
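Material: engineered CHO-K1 APJ arrestin reporter cells; amount: 1000 CHO-K1 reporter cells seeded per well; incubation: compound stimulation 90 min at 25 °C, detection 60 min; signal: luminescent beta-gal fragment complementation, chemiluminescent substrate; read-out basis: APJ agonist activity; controls: DMSO-only wells as negative, 10 nM Apelin-13 as positive control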
B2AR ag – agonists of human beta-2 adrenergic receptor inducing internalization. Am2.2-beta2AR cells, FAP receptor internalization, flow cytometry. response, % (test concentration not listed). 0.43% of 340,000 active;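 active means response above a set limit, near 3 SD of response in nonfluorescent compounds, cut at about 42% in these data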
CCR6 antag – blocks CCL20-driven beta-arrestin recruitment at human CCR6 | CHO-K1 CCR6 PathHunter beta-arrestin, luminescence, CCL20-stimulated | P51684 | 0.49% of 340,000 active | inhibition, % at 20 µM | AID 493098;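 active means compounds whose inhibition of the agonist-driven luminescence signal at 20 µM reaches about 50%, limit read from the data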;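 further: cells stimulated with CCL20 at 14 nM final; plate controls were DMSO with CCL20 for no effect and DMSO without agonist for full effect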
Target sequence (P51684 whole entry, looked up): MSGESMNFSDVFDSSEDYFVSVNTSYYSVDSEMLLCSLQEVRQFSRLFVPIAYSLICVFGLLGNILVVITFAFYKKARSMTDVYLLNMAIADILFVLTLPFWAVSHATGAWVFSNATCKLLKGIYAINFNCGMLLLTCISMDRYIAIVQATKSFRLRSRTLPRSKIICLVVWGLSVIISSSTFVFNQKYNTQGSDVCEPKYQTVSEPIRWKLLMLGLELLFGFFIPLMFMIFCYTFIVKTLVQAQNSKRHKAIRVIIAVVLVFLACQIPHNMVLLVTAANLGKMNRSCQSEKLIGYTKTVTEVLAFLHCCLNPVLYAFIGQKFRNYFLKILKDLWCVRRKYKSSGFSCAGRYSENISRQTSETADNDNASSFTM
CXCR6 inh – blocks human CXCR6 beta-arrestin recruitment; inhibition, % at 20 µM; 0.36% of 360,000 active; O00574; AID 602244; CHO-K1 PathHunter CXCR6 beta-arrestin, luminescence; in the data active means inhibition above about 34%, passing the limit was not always enough;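 further: antagonist mode with CXCL16 agonist at 10 nM final; 0% = 10 nM CXCL16 with DMSO and 100% = unstimulated wells without agonist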
EBI2 block – EBI2 (human) antagonism; P32249; EBI2 beta-arrestin recruitment, luminescence, 7a,25-OHC stimulated; inhibition, % at 5 µM; 0.81% of 360,000 active; in the data active means inhibition above about 38%;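 further: enzyme fragment complementation signal reports receptor beta-arrestin coupling in cells; 0% = agonist plus DMSO wells and 100% = wells without agonist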
APJ antagonist – antagonists of human APJ apelin receptor | 0.32% of 330,000 active | inhibition, % at 20 µM | CHO-K1 APJ beta-arrestin complementation, luminescence | P35414 | AID 2521;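 active means inhibition above about 40% at 20 µM, limit read from the data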;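 further: cells challenged with 10 nM apelin-13 agonist together with compound; plate controls were apelin-13 plus DMSO wells for no effect and DMSO wells lacking apelin-13 for full effect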
APJ ag conf – APJ receptor agonism confirmation | shares compounds with APJ agonist | CHO-K1 APJ PathHunter beta-arrestin, luminescence | activation, % at 20 µM | 10% of 310 active | AID 2764;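 active means activation above 40%, taking the highest of four retests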;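 further: plate controls were DMSO wells for no effect and apelin-13 at 10 nM for full effect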
APJ antag confirm – confirmation of human APJ apelin receptor antagonists; shares compounds with APJ antagonist; APJ beta-arrestin recruitment, luminescence, antagonist mode; inhibition, % at 20 µM; 66% of 950 active; in the data active means inhibition above about 50%
B2AR ag CP1 – activates human beta-2 adrenergic receptor | 25% of 1,100 active | percent response (surface receptor), % at 10 µM | Am2.2-beta2AR cells, FAP surface receptor, flow cytometry; hits give low values | shares compounds with B2AR ag | AID 540358;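 active means surface receptor percent response at or below 58%, roughly 3 SD from nonfluorescent compounds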
B2AR FAP counter – counter-screen for beta-2AR agonists: fluorescence in Am2.2 cells; shares compounds with B2AR ag; FAP fluorogen flow cytometry, fluorescence counterscreen; hits give low values; calls only at 10 µM; 1,100 tested, under 10 active; AID 588765;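 active means percent response below a set limit in fluorescence channel 1 and below 50% in channel 8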
CXCR6 antag conf – confirmation of human CXCR6 receptor antagonists; shares compounds with CXCR6 inh; inhibition, % at 20 µM; 65% of 700 active; CHO-K1 CXCR6 PathHunter beta-arrestin, luminescence;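 active means mean inhibition over four retests above 40%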;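 further: receptor stimulated with 10 nM CXCL16 agonist; beta-galactosidase fragment complementation upon beta-arrestin recruitment to receptor; plate controls were CXCL16 plus DMSO for no effect and DMSO without CXCL16 for full effect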
Numbers without * were called inactive; i = inactive; · = no result given. This is a sample that favours compounds with a hit; in the whole collection about 1.8% have one here.

SMILES	APJ agonist	B2AR ag	CCR6 antag	CXCR6 inh	EBI2 block	APJ antagonist	APJ antag confirm	others
O=C(CSc1ccc(Cl)cc1)Nc1ccc(N2CCN(C(=O)c3ccc(Cl)cc3)CC2)cc1	6	0	-3	-8	28	19	·
Cc1ccc(NC(=S)NNc2ccc(C(=O)O)cc2[N+](=O)[O-])cc1C	-6	-6	36	41*	8	42*	50	CXCR6 antag conf=42*
O=C(Nc1nc2c(F)cc(F)cc2s1)c1ccccn1	-8	14	79*	49*	63*	80*	84*	CXCR6 antag conf=69*
Fc1ccc(NC(=S)NNc2ncc(C(F)(F)F)cc2Cl)c(F)c1	-7	22	92*	81*	19	72*	99*	CXCR6 antag conf=76*
CC(=O)Nc1cccc(-c2csc(C(C)(NC(C)=O)c3ccccc3)n2)c1 (centres undefined)	·	·	·	1	0	·	·
COc1cccc(NC(=O)C(c2ccccc2)N2CCCCC2)c1 (centres undefined)	-2	-1	23	-5	7	-14	·	B2AR ag CP1=105;B2AR FAP counter=i
C[C@H](NC(=O)c1ccccc1)C(=O)Nc1nc(-c2ccccn2)cs1	0	-1	-6	-1	-4	-5	·
c1ccc(Nc2nc(NCc3ccco3)c3ccccc3n2)cc1	7	18	8	-4	-23	-18	·	B2AR ag CP1=80;B2AR FAP counter=i
Cc1ccc2cccc(NS(=O)(=O)c3ccccc3)c2n1	-20	·	39	·	·	63*	57*	B2AR ag CP1=119;B2AR FAP counter=i
FC(F)(F)c1cnc(NNC(=S)Nc2ccc(Cl)cc2)c(Cl)c1	-10	9	94*	72*	32	64*	117*	CXCR6 antag conf=84*
CS(=O)(=O)c1ncc(Cl)c(C(=O)Nc2ccc(OC(F)F)cc2)n1	-4	-147	57*	47*	-3	44*	72*	CXCR6 antag conf=60*
C/C(=N\NC(=O)Cn1c(-c2ccccn2)nc2ccccc21)c1ccccc1	-9	3	60*	46*	8	47*	72*	CXCR6 antag conf=47*
Cc1ccc2nc(C)cc(C(=O)OCC(=O)c3ccc(Cl)c([N+](=O)[O-])c3)c2c1	-22	53*	102*	59*	21	86*	126*	B2AR ag CP1=109;B2AR FAP counter=i
CN(CCCS(=O)(=O)[O-])c1ccc(/C=C/c2ccc3ccccc3[n+]2C)cc1	-5	-10	17	1	-4	17	·
Cc1ccc2[nH]c(O)c(N=Nc3ccccc3[N+](=O)[O-])c2c1	·	-29	16	5	13	·	·
O=C(NNC(=O)C12CC3CC(CC(C3)C1)C2)c1ccccn1	-8	36	92*	71*	-2	49*	69*	CXCR6 antag conf=79*
Cn1cnc([N+](=O)[O-])c1S(=O)(=O)Nc1ccccc1	·	4	4	11	2	·	·
CC1(C)CC(=O)C2=C(C1)OC1=C(C(=O)CC(C)(C)C1)C2c1ccc(O)cc1O	-4	93*	93*	66*	-5	52*	105*	CXCR6 antag conf=88*
COc1cc(CNC(=O)Nc2nc(C(N)Cc3ccc(C(F)(F)F)cc3)cs2)cc(OC)c1OC (centres undefined)	·	·	·	-19	-4	·	·
Cn1nnnc1SCC(=O)Nc1cc(S(=O)(=O)N2CCCCC2)ccc1Cl	-6	9	3	7	-8	2	·
COCCCNC(=O)/C(C#N)=C/c1cccc(NC(=O)c2ccccc2Cl)c1	-4	10	16	0	-14	2	·
COc1cc2c3c(c1)C(C)=CC(C)(C)N3C(=O)C2=O	-4	4	11	2	-16	9	·
Cc1ccc([N+](=O)[O-])cc1N=Nc1c(-c2ccc([N+](=O)[O-])cc2)[nH]n(C(N)=S)c1=O	·	20	50	12	11	·	·	B2AR ag CP1=101;B2AR FAP counter=i
CCC(C(=O)O)n1c2ccccc2c2cn[nH]c(=O)c21 (centres undefined)	0	-1	2	1	-10	12	·
COc1ccc(N(CC(=O)NCc2ccc(F)cc2)C(=O)c2snc(C(N)=O)c2N)cc1	1	3	21	-9	9	0	·
SMILES	APJ agonist	B2AR ag	CCR6 antag	CXCR6 inh	EBI2 block	APJ antagonist	APJ antag confirm	others
O=C(NNC(=S)Nc1ccccc1)Nc1ccccc1	-3	3	54*	71*	-2	43*	39	CXCR6 antag conf=39
CCOc1ccc(/C=C/[N+](=O)[O-])c2ccccc12	16*	78*	·	60*	10	-24	·	APJ ag conf=-3;CXCR6 antag conf=52*
COc1ccc(OC)c(NC(=O)c2nc(S(=O)(=O)Cc3ccccc3)ncc2Cl)c1	-9	38	84*	59*	85*	63*	96*	CXCR6 antag conf=69*
COc1cc(/C=C(\C#N)c2nc(-c3cc4ccccc4oc3=O)cs2)ccc1O	-9	-93	60*	49*	22	53*	76*	CXCR6 antag conf=49*
CS(=O)(=O)Nc1ccc(S(=O)(=O)NC2CCCCC2)cc1	-3	-3	4	-7	-4	46*	28
Cc1ccc(C(=O)Nc2ccc(S(=O)(=O)N3CCOCC3)cc2)cc1	-2	5	7	7	-2	3	·
N=C1S/C(=C\c2ccco2)C(=O)N1c1nccs1	-8	21	83*	66*	-3	44*	66*	CXCR6 antag conf=77*
O=C(C1CCN(S(=O)(=O)c2cnc[nH]2)CC1)N1CCn2c1nc1ccccc12	-14	-11	67*	56*	35	61*	101*
CN(C)c1ccc(N=Nc2ccc(S(N)(=O)=O)cc2)cc1	-8	-2	29	20	10	24	·
COc1cc([N+](=O)[O-])ccc1NC(=S)NNC(=O)CCC(=O)Nc1ccccc1Cl	-14	2	34	31	7	45*	51*
Cc1ccc(Cl)cc1NC(=O)c1cc2ccccc2cc1O	22*	44*	-66	-16	-3	-70	·	APJ ag conf=33;B2AR ag CP1=95;B2AR FAP counter=i
ON1C2CCCCC2N(O)C1c1ccccc1C(F)(F)F (centres undefined)	-8	-3	56*	19	-1	48*	29
CCc1nc2ccc(C(=O)Nc3cccc(NS(C)(=O)=O)c3)cn2c1N(C)C(=O)c1cccc(OC)c1	·	·	·	-4	0	·	·
COc1ccc(S(=O)(=O)N(C)CC(=O)N2CCN(c3ccccc3)CC2)cc1	-2	-15	-2	-3	-1	11	·	B2AR ag CP1=124;B2AR FAP counter=i
